Assay results reported in ChEMBL document CHEMBL3769340, “Drug design, synthesis, in vitro and in silico evaluation of selective monoaminoxidase B inhibitors based on 3-acetyl-2-dichlorophenyl-5-aryl-2,3-dihydro-1,3,4-oxadiazole chemical scaffold” (Eur J Med Chem, 2016).

Experiments:
[1] = molecular target: T1, Amine oxidase [flavin-containing] B (Homo sapiens, UniProt P27338); assay: Inhibition of human recombinant MAO-B expressed in baculovirus infected BTI cells using p-tyramine as substrate after 15 mins by Amplex Red-based fluorescence assay; assay type: cell-based
T1 sequence (P27338 whole entry): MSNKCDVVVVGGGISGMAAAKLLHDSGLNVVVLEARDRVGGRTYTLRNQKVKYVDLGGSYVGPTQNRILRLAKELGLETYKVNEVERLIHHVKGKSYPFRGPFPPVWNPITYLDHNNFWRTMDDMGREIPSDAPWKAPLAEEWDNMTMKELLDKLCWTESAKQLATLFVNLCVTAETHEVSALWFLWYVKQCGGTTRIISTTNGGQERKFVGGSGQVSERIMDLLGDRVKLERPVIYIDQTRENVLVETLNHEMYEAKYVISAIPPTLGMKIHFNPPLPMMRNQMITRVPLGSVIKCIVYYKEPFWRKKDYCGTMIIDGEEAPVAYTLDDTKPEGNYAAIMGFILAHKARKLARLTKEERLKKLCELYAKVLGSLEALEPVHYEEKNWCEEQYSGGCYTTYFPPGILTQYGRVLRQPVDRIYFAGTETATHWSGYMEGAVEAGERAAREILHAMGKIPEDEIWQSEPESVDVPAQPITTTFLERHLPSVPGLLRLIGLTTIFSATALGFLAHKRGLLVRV

[2] = molecular target: T2, Amine oxidase [flavin-containing] A (Homo sapiens, UniProt P21397); assay: Inhibition of human recombinant MAO-A expressed in baculovirus infected BTI cells using p-tyramine as substrate at 100000 nM after 15 mins by Amplex Red-based fluorescence assay; conditions: 0.25 h, 100 µM
T2 sequence (P21397 whole entry): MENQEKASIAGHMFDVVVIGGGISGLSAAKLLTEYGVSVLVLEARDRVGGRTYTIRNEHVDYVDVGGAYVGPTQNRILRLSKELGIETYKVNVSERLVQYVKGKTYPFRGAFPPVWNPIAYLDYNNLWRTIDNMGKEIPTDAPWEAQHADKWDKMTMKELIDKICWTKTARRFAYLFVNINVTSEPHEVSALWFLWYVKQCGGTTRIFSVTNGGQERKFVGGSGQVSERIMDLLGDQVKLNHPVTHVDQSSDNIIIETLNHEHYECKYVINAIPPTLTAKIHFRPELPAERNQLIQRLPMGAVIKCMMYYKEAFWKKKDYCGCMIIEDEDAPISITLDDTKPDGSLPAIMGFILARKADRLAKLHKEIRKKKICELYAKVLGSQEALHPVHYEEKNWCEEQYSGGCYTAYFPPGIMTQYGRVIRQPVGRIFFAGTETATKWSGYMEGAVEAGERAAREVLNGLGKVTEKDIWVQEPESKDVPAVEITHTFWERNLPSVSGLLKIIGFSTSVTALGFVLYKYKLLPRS
Procedure, shortened: (§1)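 Recombinant hMAO-A or hMAO-B, set to oxidize 165 pmol p-tyramine/min in controls, preincubated with compound for 15 min at 37 °C in the dark. Reaction started with Amplex Red, horseradish peroxidase (1 U/mL) and p-tyramine. Resorufin fluorescence read at 37 °C (ex 545, em 590 nm), with an enzyme-free buffer blank subtracted. Single highest concentration tested: 100000 nM, or 1×10⁶ nM.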

[3] = molecular target: T1, Amine oxidase [flavin-containing] B; assay: Inhibition of human recombinant MAO-B expressed in baculovirus infected BTI cells using p-tyramine as substrate at 100000 nM after 15 mins by Amplex Red-based fluorescence assay; conditions: 0.25 h; for inhibition (INH): bti, 100 µM; procedure, shortened: as §1
[4] = molecular target: T1, Amine oxidase [flavin-containing] B; assay: Inhibition of human recombinant MAO-B expressed in baculovirus infected BTI cells using p-tyramine as substrate at 1x10'6 nM after 15 mins by Amplex Red-based fluorescence assay; conditions: 0.25 h; procedure, shortened: as §1

Row | Structure (SMILES) | IC50 [1] [nM] | inhibition (INH) [2] | also measured
1 | CC(=O)N1N=C(c2ccc([N+](=O)[O-])cc2)O[C@H]1c1ccc(Cl)c(Cl)c1 | 523 |  | 
2 | CC(=O)N1N=C(c2ccc(Br)cc2)OC1c1ccc(Cl)c(Cl)c1 (stereo not given) | 67.7 | Not Active | 
3 | CC(=O)N1N=C(c2ccncc2)OC1c1ccc(Cl)c(Cl)c1 (stereo not given) | 69400 | Not Active | 
4 | CC(=O)N1N=C(c2ccccc2)OC1c1ccc(Cl)c(Cl)c1 (stereo not given) |  | Not Active | inhibition at 100 µM ([3]; BTI): 40%
5 | CC(=O)N1N=C(c2ccccc2C)OC1c1ccc(Cl)c(Cl)c1 (stereo not given) | 2460 | Not Active | 
6 | COc1ccc(C2=NN(C(C)=O)C(c3ccc(Cl)c(Cl)c3)O2)cc1 (stereo not given) | 218 | Not Active | 
7 | CC(=O)N1N=C(c2ccc([N+](=O)[O-])cc2)O[C@@H]1c1ccc(Cl)c(Cl)c1 | 7.61 |  | 
8 | CC(=O)N1N=C(c2ccc(N(C)C)cc2)OC1c1ccc(Cl)c(Cl)c1 (stereo not given) |  | Not Active | inhibition (INH) [3]: Not Active
9 | CC(=O)N1N=C(c2ccc(Cl)cc2)O[C@H]1c1ccc(Cl)c(Cl)c1 |  |  | inhibition (INH) [3]: Not Active
10 | CC(=O)N1N=C(c2ccc(C)cc2)OC1c1ccc(Cl)c(Cl)c1 (stereo not given) | 19.3 | Not Active | 
11 | CC(=O)N1N=C(c2ccc(C#N)cc2)OC1c1ccc(Cl)c(Cl)c1 (stereo not given) |  | Not Active | inhibition (INH) [3]: Not Active
12 | CC(=O)N1N=C(c2ccc(Cl)cc2)O[C@@H]1c1ccc(Cl)c(Cl)c1 | 204 |  | 
13 | CC(=O)N1N=C(c2ccc(Cl)cc2)OC1c1ccc(Cl)c(Cl)c1 (racemic) | 627 | Not Active | 
14 | CC(=O)N1N=C(c2ccc([N+](=O)[O-])cc2)OC1c1ccc(Cl)c(Cl)c1 (racemic) | 9.46 | Not Active | 
15 | O=C(NCCN1CCOCC1)c1ccc(Cl)cc1 [MOCLOBEMIDE] |  |  | inhibition (INH) [4]: Not Active
